According to PubChem BioAssay AID624006 (Broad Institute, 2012):
“And” between values parts separate entries of the source, which are not always exact repeats. Identical values can stand only once.

System: Candida albicans CaCi-2 growth, Alamar Blue fluorescence, 48 h
Assay: single-agent growth inhibition of fluconazole-resistant C. albicans, dose response, CaCi-2 strain, Alamar Blue, dry powder, set 4 (AID 624006)
In short: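 Material: fluconazole-resistant C. albicans CaCi-2; Input: inoculum A600 0.00015; Medium: RPMI 1640 with MOPS buffer, uridine and glucose; Control set: amphotericin 10 µM positive control; Incubation: 48 h static compound exposure at 37 °C, then 2 h Alamar Blue; Signal: Alamar Blue fluorescence.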

Structure (SMILES) | AC50
CCOC(=O)N1C(=O)C2(CCCCC2)N(c2ccc(C#N)cc2)C1=S | 88.9 nM
CCOC(=O)N1C(=O)C2(CCCCC2)N(c2cccc(C)c2)C1=S | 194 nM
CC1/C=C/C=C\C=C\C=C\C=C\C=C\C=C\C(O[C@H]2OC(C)C(O)C(N)C2O)CC2OC(O)(CC(O)CC(O)C(O)CCC(O)CC(O)CC(=O)OC(C)C(C)C1O)CC(O)C2C(=O)O (some centres not stated) | 64.5 nM
CCOC(=O)N1C(=O)C2(CCCCC2)N(c2ccc(Cl)cc2)C1=S | 65.7 nM
CCOC(=O)N1C(=O)C2(CCCCC2)N(c2ccccc2)C1=S | 202 nM
CCOC(=O)N1C(=O)C2(CCCCC2)N(c2ccc(C)cc2)C1=S | 223 nM and 253 nM
CCOC(=O)N1C(=O)C2(CCCCC2)N(c2ccc(F)cc2)C1=S | 39.9 nM
